Experimental data from different studies.
Compare with care: the assays were run in different laboratories.
Organism: Pseudomonas aeruginosa

COc1c(C)c(OS(=O)(=O)c2ccc3ccccc3c2)c(C)c(OS(=O)(=O)c2ccc3ccccc3c2)c1C(=O)/C=C/c1ccccc1 — MBC (microbial killing; broth dilution; ATCC27853): > 5000 µg/mL
CC(C)Oc1c(NC(=O)c2ccc(NC(=O)[C@H](CC(N)=O)NC(=O)c3ccc(-c4nn[nH]c4-c4ccc(C#N)cc4)cc3)cc2)ccc(C(=O)Nc2ccc(C(=O)O)cc2)c1O — MIC (microbial growth; PA14): > 64 µg/mL
C=CCOc1c(C)c(O)c(C(=O)/C=C/c2ccccc2)c(OC)c1C — MBC (microbial killing; broth dilution; ATCC27853): > 5000 µg/mL
CC1(C)SC2C(NC(=O)C(NC(=O)C3=C(O)C4CCCN4C3=O)c3ccccc3)C(=O)N2C1C(=O)O (centres unmarked) — inhibition zone (microbial growth; well diffusion; PAO1; 200 µM): 12 mm
CCCCCCCCCC(=O)Oc1c(C)c(O)c(C(=O)/C=C/c2ccccc2)c(OC)c1C — MBC (microbial killing; broth dilution; ATCC27853): > 5000 µg/mL
COc1cc(C=CC(=O)CC(c2ccc([N+](=O)[O-])cc2)n2ccnc2)ccc1O (centres unmarked) — inhibition zone (microbial growth; disc diffusion; ATCC27853; 250 µg/mL): 6 mm
CC(C)Oc1c(NC(=O)c2ccc(NC(=O)[C@H](CC(N)=O)NC(=O)c3ccc(NC(=O)c4ccccc4)cc3)cc2)ccc(C(=O)Nc2ccc(C(=O)O)cc2)c1O — MIC (microbial growth; PA14): > 64 µg/mL
O=C(O)c1cn(C2CC2)c2cc(N3CCNCC3)c(F)cc2c1=O — inhibition zone (microbial growth; disc diffusion; 100 µg/mL; 24 h): 16 mm
CCCCCCCCCCCCCC(O)CC(O)CO (centres unmarked) — IC50 (microbial growth; broth dilution; ATCC27853): > 200 µg/mL
CC1(C)S[C@@H]2[C@H](NC(=O)C(C(=O)O)c3ccccc3)C(=O)N2[C@H]1C(=O)O (some centres unmarked) — inhibition zone (microbial growth; well diffusion; PAO1; 200 µM): 9.3 mm
CC(C)Oc1c(NC(=O)c2ccc(NC(=O)[C@H](CC(N)=O)NC(=O)c3ccc(NC(=O)C(C)Oc4ccc(C#N)cc4)cc3)cc2)ccc(C(=O)Nc2ccc(C(=O)O)cc2)c1O (some centres unmarked) — MIC (microbial growth; PA14): > 64 µg/mL
COc1c(C)c(OC)c2c(c1C)OC(c1ccccc1)CC2=O (centres unmarked) — MBC (microbial killing; broth dilution; ATCC27853): > 5000 µg/mL
COc1cc(C=CC(=O)CC(c2ccc(N(C)C)cc2)n2ccnc2)ccc1O (centres unmarked) — inhibition zone (microbial growth; disc diffusion; ATCC27853; 500 µg/mL): 23.3 mm
O=C(Sc1cccccc1=O)c1ccc(C(F)(F)F)cc1 — MIC80 (microbial growth; broth dilution; ATCC27853): > 71.4 µM
COc1c(C)c(OC(=O)c2ccc(C)cc2)c(C)c(O)c1C(=O)/C=C/c1ccccc1 — MBC (microbial killing; broth dilution; ATCC27853): > 5000 µg/mL
CCN1CCN(C(=O)N[C@@H](C(=O)N[C@@H]2C(=O)N3[C@@H]2SC(C)(C)[C@@H]3C(=O)O)c2ccccc2)C(=O)C1=O — inhibition zone (microbial growth; well diffusion; PAO1; 200 µM): 19 mm
CC[C@H](C)[C@H](NC(=O)OCC1c2ccccc2-c2ccccc21)C(=O)Sc1cccccc1=O — MIC80 (microbial growth; broth dilution; ATCC27853): > 71.4 µM
